Experimental data taken from article PMC4659352 (Molecular cancer therapeutics, 2014).
*1 amine or outer side, *2 acyl side, *3 side chain or, on linkers, in order; H or OH if unused. Where a SMILES comes first, the peptide text is derived from it. [ ]: non-standard residue; d: D form. γGlu = O=C(O)[C@H](CCC(=O)[*:2])N[*:1]

Tests used:
human red blood cells = assay: Hemolysis assay with washed human red blood cells; assay type: cell-based; settings: 1 µmol/L peptide, 2% v/v human RBC, 1 hour, 37°C
How it was run: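 Test compound was dissolved in DMSO and diluted in 1× PBS to 100, 10 and 1 µmol/L. It was incubated with washed human RBCs (2% v/v) for 1 hour at 37°C. RBCs in PBS alone served as zero lysis and 1% Triton X-100 as 100% lysis. Cells were pelleted and supernatant absorbance read at 540 nm, in triplicate.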

PSMA = PSMA (Homo sapiens, UniProt Q04609); assay: Protease digestion with purified recombinant PSMA monitored by MALDI-TOF; assay type: biochemical
LNCaP xenografts = assay: LNCaP subcutaneous xenograft therapy study; assay type: in vivo, mouse
CWR22Rv1 xenografts = assay: CWR22Rv1 subcutaneous xenograft therapy study; assay type: in vivo, mouse; settings: 7 mg/kg tail vein at days 0, 3, 6, 9
PC3 xenografts = settings: PC3 (PSA-, PSMA-) xenograft, 7 mg/kg tail vein at days 0, 3, 6, 9
PC3 = assay: MTT cell viability assay, PC3; assay type: cell-based, human; settings: PSMA-null PC3, standard culture conditions with 10% fetal bovine serum, 72 hours
How it was run: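 PC3 cells (about 3,000 per well) were kept in RPMI-1640 with 10% FBS, 1% pen/strep and 2 mmol/L L-glutamine at 37°C and 5% CO2. They were exposed to a concentration range of test compound for 72 hours. Viability was read by MTT, and IC50 was calculated.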

healthy nude mice = assay: Toxicity study in healthy nude mice; assay type: in vivo, mouse
[1] = Solubility of the propeptides at dosing; assay type: physicochemical; settings: dissolved in DMSO and diluted in sterile PBS, 5% v/v DMSO
[2] = test system: primary and metastatic tumor models; settings: intratumoral or systemic injection; ref [22], [23]; cited from earlier work
PSA = PSA substrate sequence used in PSA1 and PSA2; ref [27]; cited from earlier work
[3] = 7 mg/kg tail vein at days 0, 3, 6, 9

Sequence of PSMA (Q04609 whole entry): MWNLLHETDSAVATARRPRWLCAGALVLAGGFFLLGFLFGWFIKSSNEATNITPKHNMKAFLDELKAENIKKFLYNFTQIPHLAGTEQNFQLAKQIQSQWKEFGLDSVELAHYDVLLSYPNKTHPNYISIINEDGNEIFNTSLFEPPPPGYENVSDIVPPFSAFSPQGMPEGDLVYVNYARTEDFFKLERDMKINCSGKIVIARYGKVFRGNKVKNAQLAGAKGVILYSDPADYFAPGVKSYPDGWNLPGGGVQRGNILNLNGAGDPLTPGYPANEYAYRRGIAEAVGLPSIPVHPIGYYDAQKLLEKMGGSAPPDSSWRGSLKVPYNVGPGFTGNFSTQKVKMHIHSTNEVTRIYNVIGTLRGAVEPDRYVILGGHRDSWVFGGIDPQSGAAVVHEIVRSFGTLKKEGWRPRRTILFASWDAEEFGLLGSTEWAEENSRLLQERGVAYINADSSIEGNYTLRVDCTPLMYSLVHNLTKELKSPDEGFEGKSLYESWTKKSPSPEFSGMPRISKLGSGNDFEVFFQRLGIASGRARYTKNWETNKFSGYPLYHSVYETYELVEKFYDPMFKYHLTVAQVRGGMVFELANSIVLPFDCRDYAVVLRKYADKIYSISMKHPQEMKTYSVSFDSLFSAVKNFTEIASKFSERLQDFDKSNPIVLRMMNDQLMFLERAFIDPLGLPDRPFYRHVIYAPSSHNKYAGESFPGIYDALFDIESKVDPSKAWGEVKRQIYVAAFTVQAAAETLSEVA

With H-LKLLKKLLKKLLKLLDDDDDDD-OH [KLL-D7-OH] the “hemolysis at 1 µmol/L” value (human red blood cells) was “minimal hemolysis”.

For CC(C)C[C@H](NC(=O)[C@H](CC(C)C)NC(=O)[C@@H](CCCCN)NC(=O)[C@H](CC(C)C)NC(=O)[C@H](CC(C)C)NC(=O)[C@H](CCCCN)NC(=O)[C@@H](CCCCN)NC(=O)[C@@H](CC(C)C)NC(=O)[C@H](CC(C)C)NC(=O)[C@@H](CCCCN)NC(=O)[C@H](CCCCN)NC(=O)[C@H](CC(C)C)NC(=O)[C@@H](CC(C)C)NC(=O)[C@H](CCCCN)NC(=O)[C@@H](N)CC(C)C)C(=O)N[C@@H](CCC(=O)N[C@@H](CCC(=O)N[C@@H](CCC(=O)N[C@@H](CCC(=O)N[C@@H](CCC(=O)N[C@@H](CCC(=O)N[C@@H](CCC(=O)O)C(=O)O)C(=O)O)C(=O)O)C(=O)O)C(=O)O)C(=O)O)C(=O)O [γE-KLL] (H-LK[dL]LK[dK]L[dL][dK]KLL[dK]LL[γGlu][γGlu][γGlu][γGlu][γGlu][γGlu]E-OH; N-terminus assumed), the “cleavage of the γ-linked glutamic acid inhibitory domain by PSMA” value (PSMA; 50 µg peptide, 5 µg PSMA, 4 hours, 37°C, pH 7.8, MALDI-TOF) was “Cleavage of γ-linked glutamic acid residues from the peptide sequence by PSMA was detected”, the “degradation by PSMA in the presence of EDTA” value (PSMA; PSMA with EDTA in the buffer, MALDI-TOF) was “no degradation” and the “Treated tumor/Control tumor (T/C) ratio at day 28” value (LNCaP xenografts; [3]) was 0.3. The “tumor growth compared with the saline control at day 9” value (LNCaP xenografts; [3]) was “Inhibition of tumor growth”, the “tumor volume at day 28” value (LNCaP xenografts; 7 mg/kg tail vein at days 0, 3, 6, 9, n = 10 mice) was 220.3 ± 44.6 mm^3 and the “Treated tumor/Control tumor (T/C) ratio at day 28” value (CWR22Rv1 xenografts) was 0.3. For the same compound, the “therapeutic effect in PC3 tumors” value (PC3 xenografts) was “No therapeutic effect”, the “toxicity in PC3” value (PC3) was “no toxicity” and the “toxicity in healthy nude mice” value (healthy nude mice) was “nontoxic”. For the same compound, the “dose above which solubility issues became apparent” value [1] was “above 10 mg/kg”.

For “H-DDDDDDDLKLLKKLLKKLLKLL-NH2 [D7-KLL-NH2]”, the “hemolysis at 1 µmol/L” value (human red blood cells) was “little hemolytic activity”.

For CC(C)C[C@H](NC(=O)[C@H](CC(C)C)NC(=O)[C@@H](CCCCN)NC(=O)[C@H](CC(C)C)NC(=O)[C@H](CC(C)C)NC(=O)[C@H](CCCCN)NC(=O)[C@@H](CCCCN)NC(=O)[C@@H](CC(C)C)NC(=O)[C@H](CC(C)C)NC(=O)[C@@H](CCCCN)NC(=O)[C@H](CCCCN)NC(=O)[C@H](CC(C)C)NC(=O)[C@@H](CC(C)C)NC(=O)[C@H](CCCCN)NC(=O)[C@@H](N)CC(C)C)C(N)=O [KLL, reference compound] (H-LK[dL]LK[dK]L[dL][dK]KLL[dK]LL-NH2), the “tumor growth compared with the saline control at day 9” value (LNCaP xenografts; [3]) is listed as “Inhibition of tumor growth”, the “effect on tumor growth” value [2] is listed as “inhibit the growth of primary and metastatic tumor models” and the “tumor volume by day 28 relative to the γE-KLL arm” value (CWR22Rv1 xenografts) is listed as “double the volume of the γE-KLL–treated arm”.

In the case of “SSKLQ [SSLQ, serine–serine–lysine–leucine–glutamine]”, the kcat/km (PSA) is listed as 23.6 s^−1 (mol/L)^−1.
